# Measurements: ChEMBL document CHEMBL1140131, “Synthesis and in vitro evaluation of 5-[(18)f]fluoroalkyl pyrimidine nucleosides for molecular imaging of herpes simplex virus type 1 thymidine kinase reporter gene expression” (J Med Chem, 2008)
# Columns and labels:
# RG2 [1] = test: Cytotoxicity against RG2 cells after 72 hrs by MTT assay; assay type: cell-based; details: rat, rg2, 72 h
# Method in brief: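 RG2 cells were seeded at 1.5 × 10^3/well, left overnight, then exposed to drug at 0.001–1000 μmol/L in culture medium, in quadruplicate, for 72 h at 37 °C. MTT (1 mg/mL) was added for 3 h and the formazan dissolved in DMSO. Absorbance was read at 490 nm with a 650 nm reference, blank subtracted, and growth given as % of untreated control. CC50 was taken as mean of three experiments.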
# [2] = Inhibition of [125I]FIAU uptake in RG2TK+ cells overexpressing HSV1-tk gene; assay type: functional, cell-based; details: Rattus norvegicus
# Method in brief: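 HSV1-tk-expressing RG2TK+ glioma cells incubated 2 h with [125I]FIAU plus inhibitor at 0–300 μM. Cell-associated radioactivity measured. IC50 is the concentration giving 50% inhibition of [125I]FIAU uptake; mean ± S.D. of at least three experiments in duplicate.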
# [3] = Cytotoxicity against HSV1-tk gene overexpressing RG2TK+ cells after 72 hrs by MTT assay; assay type: cell-based; details: rat
# Method in brief: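 RG2TK+ cells (HSV1-tk-transduced rat glioma) seeded at 1.5 × 10^3 cells/well overnight, then exposed to drug at 0.001–1000 μmol/L in quadruplicate for 72 h at 37 °C. MTT (1 mg/mL) added for 3 h; formazan dissolved in DMSO and read at 490 nm (650 nm reference). Blanks subtracted; growth given as % of untreated control. CC50 reported as mean ± S.E.M. of three experiments in duplicate.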
# [4] = Lipophilicity, log P at pH 7.4; assay type: physicochemical; details: buffer
# Method in brief: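 Radiolabelled nucleoside (20 μL in water) was partitioned between 3 g 1-octanol and 3 g 0.1 M NaH2PO4 buffer, pH 7.4. The mixture was vortexed 3 min at room temperature, then centrifuged 5 min. Weighed 0.5 g samples of each layer were gamma counted, and the octanol layer was repartitioned until values were consistent. log P was taken as the log of the ratio of cpm/g octanol to cpm/g buffer. Triplicate, repeated three times.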
# RG2 [5] = test: Cellular uptake in RG2 cells assessed per 10^6 cells at 0.2 MBq after 2 hrs; assay type: ADME, cell-based; details: rat, rg2, 2 h
# Method in brief: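 Wild-type RG2 rat glioma monolayers (5 × 10^5 cells/well, 24 h growth) were incubated at 37 °C in 0.5 mL serum-free medium with about 0.2 MBq (5 μCi) of 18F-labelled nucleoside (SA 18.5–925 GBq/μmol). After 2 h they were washed with cold PBS, trypsinized and viable cells counted by trypan blue. Gamma counts (400–1600 keV) were normalized to viable cell number and to total activity, expressed as % per 10^6 cells. Three or more experiments, each in duplicate.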
# [6] = Cellular uptake in HSV1-tk gene overexpressing RG2TK+ cells assessed per 10^6 cells at 0.2 MBq after 2 hrs; assay type: ADME; details: rat
# Method in brief: (§1)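 RG2 rat glioma cells transduced with HSV1-tk (kept in G418 250 mg/L), 5 × 10^5 cells/well, grown 24 h, then incubated at 37 °C in serum-free medium with ~0.02 MBq [125I]FIAU or ~0.2 MBq 18F-tracer. Sampled at 5–120 min. After cold PBS washes and trypsinization, cell-bound activity was gamma counted and normalized to viable (trypan blue) cells and to total dose. Mean ± S.D., ≥3 experiments in duplicate.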
# RG2 [7] = test: Selectivity index, ratio of cellular uptake in HSV1-tk gene overexpressing RG2TK+ cells to cellular uptake in RG2 cells; assay type: functional, Rattus norvegicus
# Method in brief: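 Tracer uptake measured in parallel in HSV1-tk-transduced RG2TK+ and wild-type RG2 glioma cells: 37 °C, serum-free medium, ~0.2 MBq 18F-tracer. Activity was gamma counted and normalized to viable cells and dose. The index is the average ratio of accumulation in RG2TK+ to accumulation in RG2.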
# [8] = Cellular uptake in HSV1-tk gene overexpressing RG2TK+ cells assessed per 10^6 cells at 0.02 MBq after 2 hrs; assay type: ADME; details: rat; method in brief: as §1
# RG2 [9] = test: Cellular uptake in RG2 cells assessed per 10^6 cells at 0.02 MBq after 2 hrs; assay type: ADME, cell-based; details: rat, rg2, 2 h
# Method in brief: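 Wild-type RG2 rat glioma monolayers (5 × 10^5 cells/well, grown 24 h at 37 °C in DMEM, 10% FBS) washed with warm PBS, then incubated at 37 °C in 0.5 mL serum-free medium with about 0.02 MBq [125I]FIAU (SA 2,200 Ci/mmol). After 2 h, cells were washed with cold PBS, trypsinized and counted for viability by trypan blue. Cell-associated gamma counts were normalized to viable cells and to activity added, given as % per 10^6 cells. Three or more experiments, each in duplicate.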
smiles,measurement,setting,value
O=c1[nH]c(=O)n([C@@H]2O[C@H](CO)[C@@H](O)[C@@H]2F)cc1I [FIALURIDINE],CC50,RG2 [1],80 µM
same,IC50,[2],0.7 µM
same,CC50,[3],0.79 µM
O=c1[nH]c(=O)n([C@@H]2O[C@H](CO)[C@@H](O)[C@@H]2F)cc1CCCCCF,CC50,RG2 [1],> 1000 µM
same,IC50,[2],22.9 µM
same,CC50,[3],375 µM
O=c1[nH]c(=O)n([C@H]2C[C@H](O)[C@@H](CO)O2)cc1CCCCCF,CC50,RG2 [1],> 750 µM
same,IC50,[2],36.8 µM
same,CC50,[3],> 650 µM
O=c1[nH]c(=O)n([C@H]2C[C@H](O)[C@@H](CO)O2)cc1CCCCC[18F],logD,[4],0.23
same,Drug uptake,RG2 [5],0.23%
same,Drug uptake,[6],4.4%
same,Ratio,RG2 [7],19.9
O=c1[nH]c(=O)n([C@@H]2O[C@H](CO)[C@@H](O)[C@@H]2F)cc1[125I],logD,[4],0.05
same,Drug uptake,[8],29.4%
same,Ratio,RG2 [7],9.9
same,Drug uptake,RG2 [9],3.4%
O=c1[nH]c(=O)n([C@@H]2O[C@H](CO)[C@@H](O)[C@@H]2F)cc1CCCCF,CC50,RG2 [1],355 µM
same,IC50,[2],23 µM
same,CC50,[3],346 µM
O=c1[nH]c(=O)n([C@@H]2O[C@H](CO)[C@@H](O)[C@@H]2F)cc1CCCCC[18F],logD,[4],0.74
same,Drug uptake,RG2 [5],0.24%
same,Drug uptake,[6],1.2%
same,Ratio,RG2 [7],5.5
O=c1[nH]c(=O)n([C@@H]2O[C@H](CO)[C@@H](O)[C@H]2F)cc1/C=C/[123I],logD,[4],1.22
O=c1[nH]c(=O)n([C@H]2C[C@H](O)[C@@H](CO)O2)cc1CCCF,CC50,RG2 [1],> 450 µM
same,IC50,[2],7.6 µM
same,CC50,[3],> 1000 µM
O=c1[nH]c(=O)n([C@H]2C[C@H](O)[C@@H](CO)O2)cc1CCC[18F],logD,[4],-0.57
same,Drug uptake,RG2 [5],0.41%
same,Drug uptake,[6],8.2%
same,Ratio,RG2 [7],20.5
O=c1[nH]c(=O)n([C@H]2C[C@H](O)[C@@H](CO)O2)cc1CCCCF,CC50,RG2 [1],> 800 µM
same,IC50,[2],34.5 µM
same,CC50,[3],> 800 µM
O=c1[nH]c(=O)n([C@@H]2O[C@H](CO)[C@@H](O)[C@@H]2F)cc1CCC[18F],logD,[4],-0.12
same,Drug uptake,RG2 [5],0.38%
same,Drug uptake,[6],1.9%
same,Ratio,RG2 [7],5
O=c1[nH]c(=O)n([C@@H]2O[C@H](CO)[C@@H](O)[C@@H]2F)cc1CCCF,CC50,RG2 [1],121 µM
same,IC50,[2],51.2 µM
same,CC50,[3],209 µM
O=c1[nH]c(=O)n([C@@H]2O[C@H](CO)[C@@H](O)[C@@H]2F)cc1CCCC[18F],logD,[4],0.27
same,Drug uptake,RG2 [5],0.66%
same,Drug uptake,[6],3.7%
same,Ratio,RG2 [7],7.8
Nc1nc(O)c2ncn(COC(CO)CO)c2n1 [GANCICLOVIR],CC50,RG2 [1],377 µM
same,CC50,[3],5.86 µM
O=c1[nH]c(=O)n([C@@H]2O[C@H](CO)[C@@H](O)[C@@H]2F)cc1/C=C/[123I],logD,[4],1.24
O=c1[nH]c(=O)n([C@H]2C[C@H](O)[C@@H](CO)O2)cc1CCCC[18F],logD,[4],-0.24
same,Drug uptake,RG2 [5],0.59%
same,Drug uptake,[6],8.4%
same,Ratio,RG2 [7],14.9
